This is a sample that favours compounds with a hit; in the whole collection about 1.5% have one here.
LANA DNA inh: inhibitors of KSHV LANA C-terminal domain DNA binding; inhibition, % at 9 µM; MBP-C-LANA/FAM-LBS DNA binding, fluorescence polarization; hit rate 0.078% among 340,000;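 active = highest replicate inhibition at or above 60% at 9 µM, even if other replicates fall short; inactive = all replicates below 60% inhibition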;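 also: 0% = neutral control wells and 100% = 4 µM acridine orange control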
CaV13 FRET inh: Primary screen for inhibitors of IQ motif and Ca2+-dependent inactivation inhibitor domain binding in CACNA1D, Förster resonance energy transfer in living cells, …. hit rate 0.098% among 340,000. HEK cells, CFP/YFP FRET ICDI-IQ, plate reader, 10 min; percent FRET-ratio fall versus neutral wells. inhibition, % at 12.3 µM. AID 743397;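 active = mean replicate inhibition of at least 30% and at least 1% of replicates passing that level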;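 also: 0% = median of the neutral control wells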
LANA-H2B inh: blocks KSHV LANA binding to histone H2A/H2B. inhibition, % (concentration not given with the values). AID 2629. Q9QR71. hit rate 0.6% among 320,000. cell-free LANA-H2A/H2B peptide, fluorescence polarization; in the data active = inhibition mostly above about 10%, no sharp cut-off; inactive = mostly below about 6.7%
Keap1-Nrf2 PPI: Keap1-Nrf2 (human) interaction inhibition; Q14145; Keap1 Kelch-Nrf2 peptide fluorescence polarization, 1536-well; inhibition, % at 9.4 µM; hit rate 0.15% among 340,000; AID 504523; in the data active = inhibition above about 12%;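 also: human Keap1 Kelch domain with fluorescein labeled Nrf2 9mer peptide probe; 0% = neutral control wells and 100% = peptide positive control; higher means more block of Keap1 binding to Nrf2 peptide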
Target sequence (Q14145 whole entry, looked up, the tested form may be a part): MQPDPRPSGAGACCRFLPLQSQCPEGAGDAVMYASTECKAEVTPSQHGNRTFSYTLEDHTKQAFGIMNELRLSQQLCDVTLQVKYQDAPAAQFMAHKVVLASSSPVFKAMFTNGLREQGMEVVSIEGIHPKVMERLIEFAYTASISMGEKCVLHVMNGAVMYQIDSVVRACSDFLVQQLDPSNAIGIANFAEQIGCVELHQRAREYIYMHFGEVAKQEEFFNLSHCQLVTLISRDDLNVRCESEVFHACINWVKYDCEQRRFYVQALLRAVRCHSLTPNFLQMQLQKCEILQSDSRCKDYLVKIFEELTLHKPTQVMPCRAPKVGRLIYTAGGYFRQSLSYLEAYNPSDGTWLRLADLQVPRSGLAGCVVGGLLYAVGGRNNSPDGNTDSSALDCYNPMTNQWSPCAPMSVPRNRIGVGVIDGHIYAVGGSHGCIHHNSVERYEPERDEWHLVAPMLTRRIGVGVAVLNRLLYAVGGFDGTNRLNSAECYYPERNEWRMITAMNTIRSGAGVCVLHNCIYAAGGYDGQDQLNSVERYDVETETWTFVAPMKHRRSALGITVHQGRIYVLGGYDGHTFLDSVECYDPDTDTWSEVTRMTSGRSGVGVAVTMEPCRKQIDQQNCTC
CAL PDZ FP-1: blocks peptide binding to the human CAL PDZ domain; Q9HD26; purified CAL PDZ, TMR-peptide fluorescence polarization, 1 h; inhibition, % at 24.9 µM; hit rate 0.92% among 300,000;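 active = mean inhibition of at least 30% with at least half of replicates also reaching 30%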;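 also: 0% = DMSO neutral control and 100% = excess unlabeled competitor peptide PRC23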
CAL PDZ FP-2: human CAL PDZ-peptide interaction inhibition; hit rate 0.02% among 330,000; inhibition, % at 20 µM; purified CAL PDZ, TMR-peptide fluorescence polarization, 1 h;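 active = highest replicate inhibition of at least 40%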;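 also: plate controls were DMSO neutral control wells for no effect and unlabeled competitor peptide control wells for full effect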
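System: purified tagged CAL PDZ domain construct (CerCALP). Schedule: 1 h incubation at room temperature before polarization reading. Medium: 25 mM sodium phosphate pH 7.4, 150 mM NaCl, TCEP, IgG, Thesit. Read-out: percent inhibition from loss of millipolarization. Measured by: FP readout, S and P plane fluorescence. Probe or stimulus: fluorescent TMR peptide probe.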
Active calls of the source: *; . = no result shown; ! = not confirmed by another sample.

SMILES | LANA DNA inh | CaV13 FRET inh | LANA-H2B inh | Keap1-Nrf2 PPI | CAL PDZ FP-1 | CAL PDZ FP-2
Cc1ncc(CN2CCN(C3CCCC3)C(CCO)C2)s1 (centres undefined) | -1 | -6 | -3 | 1 | 82* | 0
COc1ccc(CC(=O)Nc2ccc(-c3csc(C)n3)cc2)cc1 | 1 | -5 | 4 | 0 | -2 | 0
O=C(NNc1c(Cl)cccc1Cl)c1ccno1 | 2 | -5 | 0 | 0 | -2 | 0
COc1ccc(-c2nn(CCC#N)cc2C(=O)Nc2cccc(C(=O)O)c2)cc1[N+](=O)[O-] | 0 | -3 | 15* | 3 | -5 | -2
COC(=O)C1=C(C)N(C)C(=NCc2ccc3c(c2)OCO3)NC1c1ccc(Cl)cc1 (centres undefined) | . | -4 | . | . | . | .
Cc1ccc(S(=O)(=O)c2cnc3cc(C)nn3c2N)cc1 | -4 | -6 | . | -4 | 8 | -3
Cc1ccc(-n2c(CSc3nc(C)cc(C)n3)nnc2SCC(=O)NCc2ccco2)cc1 | -1 | -5 | -1 | -3 | 104* | 0
CC(C)Cc1nnc(NC(=O)c2cc3c(s2)CCC3)s1 | -1 | -2 | 4 | -4 | 45* | -1
O=C(CCn1c(=O)c2sccc2n(Cc2cc(=O)n3ccccc3n2)c1=O)NCc1ccco1 | 0 | -8 | 2 | 4 | . | -1
COc1ccc(-c2nn(CCC#N)cc2/C=N/O)cc1 | 4 | -1 | -3 | 0 | -2 | 0
CC(C)c1cc(C(=O)Nc2cc(Cl)ccc2O)no1 | -2 | -4 | 13* | -1 | -1 | .
O=C(c1cccc(C(F)(F)F)c1)C1CCCN(C(=O)CCn2cnnn2)C1 (centres undefined) | -1 | -14 | 4 | 2 | 52* | -5
Cc1ccnc(NC(=O)c2ccc(Br)s2)c1 | -1 | -18 | -1 | 2 | 63* | .
COC(=O)c1cc2c(c3c4cc(C)ccc4n(S(=O)(=O)c4cccc(C)c4)c13)C(=O)N(Cc1ccc(N(C)C)cc1)C2 | . | -4 | . | . | . | .
CCCCn1c(O)c(N=Nc2ccccc2O)c2ccccc21 | 0 | -13 | 1 | -8 | 37* | 0
NC(=NCCc1ccc(Cl)cc1)NS(=O)(=O)c1ccccc1 | -1 | -15 | 2 | -4 | . | 0
COc1cccc(Cn2c(C(C)n3c(-c4cnccn4)nc4ccccc43)nc3ccccc32)c1 (centres undefined) | . | -8 | . | . | . | .
CN(CC(=O)Nc1ccccc1Br)C(=O)c1ccncc1 | 4 | -6 | 29* | 0 | -2 | -1
CC(=O)c1ccc(NS(=O)(=O)c2c(C)cc(C)cc2C)cc1 | -3 | -2 | 19* | -4 | -3 | -1
O=C(NCCc1ccccc1Cl)[C@@H]1CCCN1C(=O)[C@@H](NC(=O)N1CCOCC1)C1CCCCC1 | . | -9 | . | . | . | .
COc1ccccc1Oc1nc2c(c(=O)n(Cc3ccccc3F)c(=O)n2C)n1C | 0 | -6 | -1 | -6 | 75* | -2
NC(=O)c1ccc(-c2ccc(Br)cc2)o1 | -2 | -4 | 1 | 2 | 0 | .
O=S(=O)(c1cnc[nH]1)N1CCN(c2ccc(F)cc2)CC1 | -1 | -6 | 111* | -3 | 1 | -2
CC(NC(=O)CCC(=O)c1ccccc1)c1ccc(F)cc1 (centres undefined) | 0 | -6 | -2 | 1 | -1 | -2
COC(=O)c1cc2c(c3c4cc(F)ccc4n(S(=O)(=O)c4cccc(C)c4)c13)C(=O)N(c1ccc(OC)cc1)C2 | . | -7 | . | . | . | .
SMILES | LANA DNA inh | CaV13 FRET inh | LANA-H2B inh | Keap1-Nrf2 PPI | CAL PDZ FP-1 | CAL PDZ FP-2
Cc1ccc(C(=O)NNC(=O)c2csc(N3CCOCC3)n2)o1 | 0 | -5 | 2 | 4 | 9 | 0
CCCCNC(=O)C(=O)Nc1cc2c3c(c1)CCC(=O)N3CCC2 | 0 | -3 | -5 | 1 | 9 | -1
CCOc1ccc(C(C)NC(=O)c2ccc3c(c2)NC(=O)C(C)S3)cc1OCC (centres undefined) | 1 | -3 | . | -6 | 2 | -1
Cc1ccc(C(=O)NCCCN2CCOCC2)cc1N1CCCC1=O | 0 | -4 | -2 | 6 | 40* | .
Cc1ccc(S(=O)(=O)N2CCCCC2)cc1NC(=O)C1CC1 | -1 | -15 | 4 | -7 | -4 | -1
CCOC(=O)c1ccc(-c2ccc(C=O)o2)cc1 | 1 | -14 | 15 | 2 | 64* | -1
Cc1sc2ncnc(N3CCC(C(=O)NNC(=O)c4ccccc4Cl)CC3)c2c1C | 1 | -6 | 1 | -4 | 37* | -2
Cc1c(CCO)c(=O)[nH]n1S(=O)(=O)c1ccc(F)cc1 | 0 | -7 | 14* | -2 | -4 | -1
Cc1cccc(C)c1NC(=O)C1CCCCN1C (centres undefined) | -2 | -5 | 25*! | 8 | 6 | 0
CC(C)[C@H](NC(=O)CC1CCCC1)C(=O)N1CCC[C@H]1C(=O)NCc1ccccc1 | . | -9 | . | . | . | .
CCC(C)NCCOCCOc1ccc(Cl)c2ccccc12 (centres undefined) | -2 | 6 | 12* | 0 | 10 | -2
COc1ccc(/C=C2\SC(=S)N(CC(=O)N(C)C3CCS(=O)(=O)C3)C2=O)cc1 (centres undefined) | -1 | -13 | 14* | -5 | -1 | -3
Cc1cc(C(=O)CSc2nnnn2C)c(C)n1CCc1ccc(F)cc1 | 0 | -4 | 0 | -4 | 39* | -2
COc1cccc(CNC(=O)[C@H]2CCCN2C(=O)[C@H]2CCCN2C(=O)c2ccccc2C(F)(F)F)c1 | . | -5 | . | . | . | .
Cc1ccc(SCc2cc(=O)[nH]c(N3CCOCC3)n2)cc1 | 1 | -5 | 17* | -6 | -1 | -1
COCCn1c(SCc2ccc(OC)c(F)c2)nc2ccccc2c1=O | 2 | 7 | 5 | -2 | . | -1
O=C(C(=O)N1CCC(CNS(=O)(=O)c2ccc(C(F)(F)F)cc2)CC1)c1cc2ccccc2o1 | . | -10 | . | . | . | .
O=C(C(=O)N1CCC(CNC(=O)c2sc3ccccc3c2Cl)CC1)c1cccs1 | . | -9 | . | . | . | .
CCN1CCN(C(=O)c2ccc(N3CC4CC(C3)c3cccc(=O)n3C4)c([N+](=O)[O-])c2)CC1 (centres undefined) | 0 | -3 | -2 | -5 | -3 | -2
CC1CCN(C(=O)COc2cccc3c2CCN(Cc2ccccc2)C3=O)CC1 | 0 | 91* | -3 | -7 | -2 | -2
COc1ccc(N2C(=O)c3ccc(C(=O)Nc4ccccc4O)cc3C2=O)cc1 | 2 | -20 | 15* | -1 | -5 | .
COc1ccc(OC)c(C(C[N+](=O)[O-])c2c(C)cc3ccccn23)c1 (centres undefined) | 1 | -4 | 2 | -2 | 48* | 0

Source: PubChem BioAssay
